ChEMBL document CHEMBL4270568, “Identification, structural modification, and dichotomous effects on human immunodeficiency virus type 1 (HIV-1) replication of ingenane esters from Euphorbia kansui” (Eur J Med Chem, 2018)

tested on: MT4; test: Cytotoxicity against human MT4 cells after 3 days by CytoTox-Glo assay; format: cell-based; details: mt4, 72 h
Procedure, shortened: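 MT4 cells cultured for 3 days with various compound concentrations. Cytotoxicity is read by CytoTox-Glo following the manufacturer's protocol. CC50 = concentration causing 50% reduction of cell viability.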

Structure (SMILES) | CC50
CC(=O)O[C@H]1C(C)=C[C@]23C(=O)[C@@H](C=C(C)[C@@H](OC(=O)c4ccccc4)[C@]12O)[C@H]1[C@@H](C[C@H]3C)C1(C)C | > 8.4 µM
CC1=C[C@@H]2C(=O)[C@]3(C=C(C)[C@H](O)[C@@]3(O)[C@@H]1OC(=O)c1ccccc1)[C@H](C)C[C@@H]1[C@H]2C1(C)C | > 9.2 µM
Cc1cn([C@H]2C[C@H](N=[N+]=[N-])[C@@H](CO)O2)c(=O)[nH]c1=O [ZIDOVUDINE] | > 0.4 µM
CC1=C[C@@H]2C(=O)[C@]3(C=C(C)[C@H](O)[C@@]3(O)[C@@H]1O)[C@H](C)C[C@@H]1[C@H]2C1(C)C | > 12 µM
C/C=C(/C)C(=O)O[C@H]1C(C)=C[C@]23C(=O)[C@@H](C=C(C)[C@@H](O)[C@]12O)[C@H]1[C@@H](C[C@H]3C)C1(C)C | > 9.7 µM
CCCCCCCCCCCC(=O)O[C@@]12C[C@@H](C)[C@]34C=C(C)[C@H](O)[C@@]3(O)[C@H](O)C(CO)=C[C@H](C4=O)[C@@H]1C2(C)C | > 9.2 µM
CC1=C[C@@H]2C(=O)[C@]3(C=C(C)[C@H](OC(=O)c4ccccc4)[C@@]3(O)[C@@H]1O)[C@H](C)C[C@@H]1[C@H]2C1(C)C | > 9.2 µM
CC1=C[C@@H]2C(=O)[C@]3(C=C(C)[C@H](O)[C@@]3(O)[C@@H]1OC(=O)c1ccc3ccccc3c1)[C@H](C)C[C@@H]1[C@H]2C1(C)C | > 8.2 µM
CC1=C[C@@H]2C(=O)[C@]3(C=C(C)[C@H](O)[C@@]3(O)[C@@H]1OC(=O)/C=C/c1ccccc1)[C@H](C)C[C@@H]1[C@H]2C1(C)C | > 8.7 µM
CCCCCCCCCCCC(=O)O[C@@]12C[C@@H](C)[C@]34C=C(C)[C@H](OC(=O)C(C)C(C)C)[C@@]3(O)[C@H](O)C(CO)=C[C@H](C4=O)[C@@H]1C2(C)C (stereo not given in full) | > 6.2 µM

tested on: not listed separately; test: Selectivity index, ratio of CC50 for human MT4 cells to EC50 for Human immunodeficiency virus 1 NL4-3 infected in human MT4 cells; format: toxicity, cell-based; details: read-out: Ratio CC50/EC50
Procedure, shortened: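 SI = CC50/EC50. CC50 is from a 3-day CytoTox-Glo assay on MT4 cells. EC50 is from MT4 cells infected with 50 TCID50/well NL4-3 Nanoluc-sec and given graded compound, with supernatant luciferase read on day 3 as 50% reduction.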

Structure (SMILES) | selectivity ratio
CC(=O)O[C@H]1C(C)=C[C@]23C(=O)[C@@H](C=C(C)[C@@H](OC(=O)c4ccccc4)[C@]12O)[C@H]1[C@@H](C[C@H]3C)C1(C)C | > 23
CC1=C[C@@H]2C(=O)[C@]3(C=C(C)[C@H](O)[C@@]3(O)[C@@H]1OC(=O)c1ccccc1)[C@H](C)C[C@@H]1[C@H]2C1(C)C | > 216
CC1=C[C@@H]2C(=O)[C@]3(C=C(C)[C@H](O)[C@@]3(O)[C@@H]1O)[C@H](C)C[C@@H]1[C@H]2C1(C)C | > 10
C/C=C(/C)C(=O)O[C@H]1C(C)=C[C@]23C(=O)[C@@H](C=C(C)[C@@H](O)[C@]12O)[C@H]1[C@@H](C[C@H]3C)C1(C)C | > 22.8
C/C=C(\C)C(=O)O[C@H]1C(C)=C[C@]23C(=O)[C@@H](C=C(C)[C@@H](O)[C@]12O)[C@H]1[C@@H](C[C@H]3C)C1(C)C | > 46
CCCCCCCCCCCC(=O)O[C@@]12C[C@@H](C)[C@]34C=C(C)[C@H](O)[C@@]3(O)[C@H](O)C(CO)=C[C@H](C4=O)[C@@H]1C2(C)C | > 273
CC1=C[C@@H]2C(=O)[C@]3(C=C(C)[C@H](OC(=O)c4ccccc4)[C@@]3(O)[C@@H]1O)[C@H](C)C[C@@H]1[C@H]2C1(C)C | > 302
CC1=C[C@@H]2C(=O)[C@]3(C=C(C)[C@H](O)[C@@]3(O)[C@@H]1OC(=O)c1ccc3ccccc3c1)[C@H](C)C[C@@H]1[C@H]2C1(C)C | > 179
CC1=C[C@@H]2C(=O)[C@]3(C=C(C)[C@H](O)[C@@]3(O)[C@@H]1OC(=O)/C=C/c1ccccc1)[C@H](C)C[C@@H]1[C@H]2C1(C)C | > 22
CCCCCCCCCCCC(=O)O[C@@]12C[C@@H](C)[C@]34C=C(C)[C@H](OC(=O)C(C)C(C)C)[C@@]3(O)[C@H](O)C(CO)=C[C@H](C4=O)[C@@H]1C2(C)C (stereo not given in full) | > 7500

tested on: Human immunodeficiency virus 1; test: Antiviral activity against Human immunodeficiency virus 1 NL4-3 infected in human MT4 cells measured on day 3 post infection by Nano-Glo luciferase reporter gene assay; format: functional, organism-based; details: Human immunodeficiency virus 1, NL4-3, MT4, 72 h
Procedure, shortened: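 HIV-1 NL4-3 Nanoluc-sec reporter virus at 50 TCID50/well infects MT4 cells (1 × 10⁵ cells/mL) in the presence of graded compound concentrations. On day 3 post-infection, supernatant is assayed for secreted NanoLuc luciferase.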

Structure (SMILES) | EC50
CC(=O)O[C@H]1C(C)=C[C@]23C(=O)[C@@H](C=C(C)[C@@H](OC(=O)c4ccccc4)[C@]12O)[C@H]1[C@@H](C[C@H]3C)C1(C)C | 367 nM
CC1=C[C@@H]2C(=O)[C@]3(C=C(C)[C@H](O)[C@@]3(O)[C@@H]1OC(=O)c1ccccc1)[C@H](C)C[C@@H]1[C@H]2C1(C)C | 42.6 nM
CC1=C[C@@H]2C(=O)[C@]3(C=C(C)[C@H](O)[C@@]3(O)[C@@H]1O)[C@H](C)C[C@@H]1[C@H]2C1(C)C | > 12000 nM
C/C=C(/C)C(=O)O[C@H]1C(C)=C[C@]23C(=O)[C@@H](C=C(C)[C@@H](O)[C@]12O)[C@H]1[C@@H](C[C@H]3C)C1(C)C | 426 nM
C/C=C(\C)C(=O)O[C@H]1C(C)=C[C@]23C(=O)[C@@H](C=C(C)[C@@H](O)[C@]12O)[C@H]1[C@@H](C[C@H]3C)C1(C)C | 209 nM
CCCCCCCCCCCC(=O)O[C@@]12C[C@@H](C)[C@]34C=C(C)[C@H](O)[C@@]3(O)[C@H](O)C(CO)=C[C@H](C4=O)[C@@H]1C2(C)C | 33.7 nM
CC1=C[C@@H]2C(=O)[C@]3(C=C(C)[C@H](OC(=O)c4ccccc4)[C@@]3(O)[C@@H]1O)[C@H](C)C[C@@H]1[C@H]2C1(C)C | 30.5 nM
CC1=C[C@@H]2C(=O)[C@]3(C=C(C)[C@H](O)[C@@]3(O)[C@@H]1OC(=O)c1ccc3ccccc3c1)[C@H](C)C[C@@H]1[C@H]2C1(C)C | 15.5 nM
CC1=C[C@@H]2C(=O)[C@]3(C=C(C)[C@H](O)[C@@]3(O)[C@@H]1OC(=O)/C=C/c1ccccc1)[C@H](C)C[C@@H]1[C@H]2C1(C)C | 396 nM
CCCCCCCCCCCC(=O)O[C@@]12C[C@@H](C)[C@]34C=C(C)[C@H](OC(=O)C(C)C(C)C)[C@@]3(O)[C@H](O)C(CO)=C[C@H](C4=O)[C@@H]1C2(C)C (stereo not given in full) | 0.8 nM
